Calls of active or inactive are those of the source. The rule behind the calls is not given here.
Assays:
[1] = biological target: Dual specificity protein kinase CLK3 (Mus musculus, UniProt O35492); assay: Inhibition of mouse recombinant GST-tagged CLK3 using GRSRSRSRSRSR as substrate
How it was run: (§1)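 Mouse GST-fusion CLK1 or CLK3 expressed in E. coli. Assay buffer A (Tris-HCl pH 7.5, MgCl2, EGTA, DTT, heparin) plus 0.15 mg/mL BSA. RS peptide 1 μg/assay, 15 μM ATP final, 30 C. Blank subtracted; activity expressed as percent of activity without inhibitor. DMSO controls. Concentration range up to 10 μM.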

[2] = biological target: Glycogen synthase kinase-3 (Sus scrofa, UniProt B2LUN4+I6LNT8); assay: Inhibition of pig brain GSK-3alpha/beta using YRRAAVPPSPSLSRHSSPHQSpEDEEE as substrate
How it was run: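 Compounds were tested at various concentrations, the highest being 10 μM, with DMSO dilution controls. Blanks were subtracted and activity was expressed as percent of the uninhibited maximum.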

[3] = biological target: T1, Dual specificity tyrosine-phosphorylation-regulated kinase 2 (Homo sapiens, UniProt Q92630); assay: Inhibition of human recombinant GST-tagged DYRK2 using KKISGRLSPIMTEQ as substrate and [gamma32]-ATP after 30 mins by scintillation counting
T1 sequence (Q92630 whole entry): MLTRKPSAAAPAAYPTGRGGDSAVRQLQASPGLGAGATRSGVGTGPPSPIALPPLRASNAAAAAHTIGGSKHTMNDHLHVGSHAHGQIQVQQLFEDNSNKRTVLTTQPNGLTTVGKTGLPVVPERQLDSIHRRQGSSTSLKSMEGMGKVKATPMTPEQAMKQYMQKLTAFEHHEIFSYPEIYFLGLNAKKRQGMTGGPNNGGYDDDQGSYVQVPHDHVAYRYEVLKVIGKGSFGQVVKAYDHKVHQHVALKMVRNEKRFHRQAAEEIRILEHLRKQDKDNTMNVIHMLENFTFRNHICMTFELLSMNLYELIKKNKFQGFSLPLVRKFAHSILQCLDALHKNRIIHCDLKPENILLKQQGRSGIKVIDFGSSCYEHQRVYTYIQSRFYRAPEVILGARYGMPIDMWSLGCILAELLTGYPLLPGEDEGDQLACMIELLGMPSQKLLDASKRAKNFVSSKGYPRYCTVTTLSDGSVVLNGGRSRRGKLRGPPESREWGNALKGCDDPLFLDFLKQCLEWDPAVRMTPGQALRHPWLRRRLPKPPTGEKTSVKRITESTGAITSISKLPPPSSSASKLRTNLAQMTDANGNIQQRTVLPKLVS
How it was run: (§2)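 GST fusion kinases expressed in E. coli and purified on glutathione-agarose; DYRK1A is rat, DYRK2 is human. Assay buffer A (25 mM Tris-HCl pH 7.5, 10 mM MgCl2, 1 mM EGTA, 1 mM DTT, 50 μg/mL heparin) plus 0.15 mg/mL BSA. Product captured on P81 paper, washed in 1% phosphoric acid, scintillation counted. Activity expressed as percent of uninhibited control.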

[4] = biological target: Dual specificity protein kinase CLK1 (Mus musculus, UniProt P22518); assay: Inhibition of mouse recombinant GST-tagged CLK1 using GRSRSRSRSRSR as substrate; how it was run: as §1
[5] = Inhibition of pig brain CK1 delta/epsilon using RRKHAAIGpSAYSITA as substrate; parameters: species or system Sus scrofa
How it was run: (§3)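 Native CK1δ/ε from porcine brain, assayed in 3-fold diluted buffer C with 25 μM CKS peptide substrate. 15 μM ATP final, 30 C. Activity is percent of uninhibited control after blank subtraction, with DMSO controls. Inhibitor tested over a range of concentrations up to 10 μM.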

[6] = biological target: T2, Serine/threonine-protein kinase pim-1 (Homo sapiens, UniProt P11309); assay: Inhibition of human recombinant Pim1
How it was run: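 Kinase assayed in buffer C (25 mM Mops pH 7.2, 60 mM beta-glycerophosphate, 30 mM p-nitrophenylphosphate, 15 mM MgCl2, 5 mM EGTA, 1 mM DTT, 0.1 mM vanadate) with 1 mg/mL histone H1. DMSO controls.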
Target sequence in this assay (P11309 whole entry): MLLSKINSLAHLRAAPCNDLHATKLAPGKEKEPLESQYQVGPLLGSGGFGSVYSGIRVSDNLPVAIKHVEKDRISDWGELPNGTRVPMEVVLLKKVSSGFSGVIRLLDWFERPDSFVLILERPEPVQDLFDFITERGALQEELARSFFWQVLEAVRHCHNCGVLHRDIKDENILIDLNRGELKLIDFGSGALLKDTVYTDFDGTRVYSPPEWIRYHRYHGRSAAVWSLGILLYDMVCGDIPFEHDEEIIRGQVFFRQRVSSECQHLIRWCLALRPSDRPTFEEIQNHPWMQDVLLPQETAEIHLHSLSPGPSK

[7] = biological target: Dual specificity tyrosine-phosphorylation-regulated kinase 1A (Rattus norvegicus, UniProt Q63470); assay: Inhibition of rat recombinant GST-tagged DYRK1A using KKISGRLSPIMTEQ as substrate and [gamma32]-ATP after 30 mins by scintillation counting; how it was run: as §2
[8] = biological target: Cyclin-dependent kinase 5/CDK5 activator 1 (Homo sapiens) (UniProt Q00535+Q15078); assay: Inhibition of human recombinant CDK5/p25 at 10 uM; type: protein-complex assay
How it was run: (§4)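 Kinase assayed in buffer C (25 mM Mops pH 7.2, 60 mM beta-glycerophosphate, 30 mM p-nitrophenylphosphate, 15 mM MgCl2, 5 mM EGTA, 1 mM DTT, 0.1 mM vanadate) with 1 mg/mL histone H1. 15 μM ATP final, 30 C. Activity is percent of activity without inhibitor, after blank subtraction. DMSO controls.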

[9] = biological target: Dual specificity tyrosine-phosphorylation-regulated kinase 1A (Rattus norvegicus) (UniProt Q63470); assay: Inhibition of rat recombinant GST-tagged DYRK1A using KKISGRLSPIMTEQ as substrate and [gamma32]-ATP at 10 uM after 30 mins by scintillation counting
How it was run: as §2, with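 “BSA. Woodtide 1.5 μg/assay with 15 μM [γ-33P]ATP, 30 min at 30 C.” for “BSA.”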

[10] = test system: Cyclin-dependent kinase 5/p25 (Homo sapiens); assay: Inhibition of human recombinant CDK5/p25 at 10 uM
Sus scrofa = species: Sus scrofa; assay: Inhibition of pig brain CK1 delta/epsilon using RRKHAAIGpSAYSITA as substrate at 10 uM; how it was run: as §3
[11] = biological target: T3, Dual specificity tyrosine-phosphorylation-regulated kinase 2 (Homo sapiens) (UniProt Q92630); assay: Inhibition of human recombinant GST-tagged DYRK2 using […] as substrate and [gamma32]-ATP at 10 uM after 30 mins by scintillation counting
T3 sequence (whole entry): T1 sequence (Q92630 whole entry)
How it was run: as §2, with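 “BSA. Woodtide 1.5 μg/assay with 15 μM [γ-33P]ATP, 30 min at 30 C.” for “BSA.”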

[12] = biological target: Dual specificity protein kinase CLK1 (Mus musculus) (UniProt P22518); assay: Inhibition of mouse recombinant GST-tagged CLK1 using GRSRSRSRSRSR as substrate at 10 uM; how it was run: as §1
[13] = biological target: Dual specificity protein kinase CLK3 (Mus musculus) (UniProt O35492); assay: Inhibition of mouse recombinant GST-tagged CLK3 using GRSRSRSRSRSR as substrate at 10 uM; how it was run: as §1
[14] = biological target: Dual specificity protein kinase CLK1 (Homo sapiens) (UniProt P49759); assay: Inhibition of CLK1 transfected in human HeLa cells assessed as increase in exon inclusion ratio after 24 hrs by RT-PCR analysis; type: cell-based
How it was run: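 HeLa cells were transfected with […], with kinase-dead CLK1/K190R as comparator. Inhibitors at varying doses were added 3 h post-transfection, with 0.5% DMSO final in all cultures. Cells were harvested 24 h post-transfection, total RNA was extracted, and E1A splicing products were analysed by RT-PCR. Isoform molar ratios were measured by Bioanalyzer to give the exon inclusion ratio. Three independent samples were used.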

[15] = biological target: T2, Serine/threonine-protein kinase pim-1; assay: Inhibition of human recombinant Pim1 at 10 uM; how it was run: as §4
Target sequence in this assay (P11309 whole entry, looked up): as the sequence (P11309 whole entry) above

[16] = biological target: Glycogen synthase kinase-3 alpha/beta (Sus scrofa); assay: Inhibition of pig brain GSK-3alpha/beta

Dual specificity protein kinase CLK1 (Homo sapiens), sequence (P49759 whole entry, looked up, canonical isoform): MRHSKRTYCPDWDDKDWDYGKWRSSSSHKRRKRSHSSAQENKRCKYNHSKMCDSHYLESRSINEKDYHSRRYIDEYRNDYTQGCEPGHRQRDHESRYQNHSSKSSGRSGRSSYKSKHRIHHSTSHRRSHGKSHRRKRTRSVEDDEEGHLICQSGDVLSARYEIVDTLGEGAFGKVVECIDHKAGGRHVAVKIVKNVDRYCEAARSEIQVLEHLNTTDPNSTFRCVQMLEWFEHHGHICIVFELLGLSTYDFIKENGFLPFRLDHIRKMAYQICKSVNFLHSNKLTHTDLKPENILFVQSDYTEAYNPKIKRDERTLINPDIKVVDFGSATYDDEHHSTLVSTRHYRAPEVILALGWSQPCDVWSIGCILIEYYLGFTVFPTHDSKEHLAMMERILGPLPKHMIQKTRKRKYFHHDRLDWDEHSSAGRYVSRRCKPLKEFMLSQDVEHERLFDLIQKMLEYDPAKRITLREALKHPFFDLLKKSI
Cyclin-dependent kinase 5/CDK5 activator 1 (Homo sapiens), sequence (Q00535 whole entry): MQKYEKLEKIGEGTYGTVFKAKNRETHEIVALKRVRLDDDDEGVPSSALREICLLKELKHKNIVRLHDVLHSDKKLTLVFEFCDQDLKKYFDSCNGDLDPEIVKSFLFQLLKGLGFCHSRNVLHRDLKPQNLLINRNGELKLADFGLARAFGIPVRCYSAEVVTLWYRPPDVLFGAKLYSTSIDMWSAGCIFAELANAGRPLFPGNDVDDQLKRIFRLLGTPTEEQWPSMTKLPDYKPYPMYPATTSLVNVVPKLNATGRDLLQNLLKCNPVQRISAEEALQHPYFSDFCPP
Cyclin-dependent kinase 5/CDK5 activator 1 (Homo sapiens), sequence (Q15078 99-307 partner limits assumed): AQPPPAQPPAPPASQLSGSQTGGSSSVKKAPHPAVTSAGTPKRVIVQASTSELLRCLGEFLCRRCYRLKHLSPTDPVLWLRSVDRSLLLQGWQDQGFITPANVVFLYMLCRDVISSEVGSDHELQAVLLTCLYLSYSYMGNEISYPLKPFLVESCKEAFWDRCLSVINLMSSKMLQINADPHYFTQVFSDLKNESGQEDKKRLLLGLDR
Dual specificity protein kinase CLK3 (Mus musculus), sequence (O35492 whole entry): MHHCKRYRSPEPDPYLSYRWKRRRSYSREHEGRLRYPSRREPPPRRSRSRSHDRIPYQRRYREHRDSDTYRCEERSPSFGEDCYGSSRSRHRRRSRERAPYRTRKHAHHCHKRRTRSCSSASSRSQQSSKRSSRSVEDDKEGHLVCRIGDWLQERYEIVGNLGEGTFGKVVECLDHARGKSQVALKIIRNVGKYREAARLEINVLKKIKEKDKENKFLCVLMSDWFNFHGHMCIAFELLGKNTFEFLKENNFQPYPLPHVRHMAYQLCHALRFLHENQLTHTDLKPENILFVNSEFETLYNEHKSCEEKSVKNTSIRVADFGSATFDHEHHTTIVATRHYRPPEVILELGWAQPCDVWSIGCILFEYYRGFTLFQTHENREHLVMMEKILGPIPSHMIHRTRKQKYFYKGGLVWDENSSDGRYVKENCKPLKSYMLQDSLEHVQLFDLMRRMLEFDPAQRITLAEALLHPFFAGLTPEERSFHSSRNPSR
Dual specificity protein kinase CLK3, sequence (O35492 whole entry, the tested form may be a part): as the sequence (O35492 whole entry) above
Dual specificity protein kinase CLK1, sequence (P22518 whole entry): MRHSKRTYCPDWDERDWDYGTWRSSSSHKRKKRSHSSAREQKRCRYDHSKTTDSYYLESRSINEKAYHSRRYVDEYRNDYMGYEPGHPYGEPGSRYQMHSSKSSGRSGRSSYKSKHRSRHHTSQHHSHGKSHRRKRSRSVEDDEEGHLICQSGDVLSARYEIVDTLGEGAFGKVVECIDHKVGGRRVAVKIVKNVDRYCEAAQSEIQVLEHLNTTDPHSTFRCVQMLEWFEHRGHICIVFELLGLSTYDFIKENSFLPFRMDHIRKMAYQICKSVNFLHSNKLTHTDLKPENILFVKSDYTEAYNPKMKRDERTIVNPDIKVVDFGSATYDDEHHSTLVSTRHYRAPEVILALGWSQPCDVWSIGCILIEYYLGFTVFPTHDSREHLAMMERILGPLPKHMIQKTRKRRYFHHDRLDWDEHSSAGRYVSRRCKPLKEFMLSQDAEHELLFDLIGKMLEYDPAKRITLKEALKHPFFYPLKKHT
Dual specificity protein kinase CLK1 (Mus musculus), sequence (P22518 whole entry, looked up): as the sequence (P22518 whole entry) above

With CN1C(=O)/C(=C/c2ccc3c(c2)OCO3)N=C1N [LEUCETTAMINE B] the IC50 [1] was 6400 nM, the IC50 [2] was over 10000 nM and the IC50 [3] was 1500 nM. It also gave an IC50 [4] of 400 nM, an IC50 [5] of over 10000 nM and an IC50 [6] of over 10000 nM. For the same compound, the IC50 [7] was 2800 nM.

In the case of CCCNC1=N/C(=C\c2ccccc2)C(=O)N1C, the inhibition [8] is reported as “inactive”, the inhibition [9] is reported as “inactive” and the inhibition [10] is reported as “inactive”. The inhibition (Sus scrofa) was “inactive”, the inhibition [11] was “inactive” and the inhibition [12] was “inactive”. The inhibition [13] was “inactive” and the IC50 [6] was over 10000 nM.

For COc1ccc2c(c1)[nH]c1c(C)nccc12, the “increase in exon inclusion ratio” value [14] was “Dose-dependent effect”.

CN1C(=O)/C(=C/c2ccc3c(c2)OCO3)N=C1Nc1ccc2c(c1)OCCO2 showed an IC50 [1] of 3600 nM, an IC50 [4] of 220 nM and an IC50 [5] of over 10000 nM. It also gave an IC50 [6] of 2200 nM and an IC50 [7] of 220 nM.

With CC[C@H](CO)Nc1nc(NCc2ccccc2)c2ncn(C(C)C)c2n1 the “increase in exon inclusion ratio” value [14] was “inactive”.

CN1C(=O)/C(=C/c2ccc3c(c2)OCO3)N=C1NCC1CC1 gave an IC50 [1] of 510 nM, an IC50 [3] of 340 nM and an IC50 [4] of 130 nM. It also gave an IC50 [5] of over 10000 nM, an IC50 [6] of 2100 nM and an IC50 [7] of 200 nM.

For CCN1/C(=C/C(C)=O)Sc2ccc(OC)cc21, the “increase in exon inclusion ratio” value [14] was “Dose-dependent effect”.

For CCCNC1=N/C(=C\c2cc(OC)c(OC)c(OC)c2)C(=O)N1C, the inhibition [8] was “inactive”, the inhibition [9] was “inactive” and the inhibition [10] was “inactive”. For the same compound, the inhibition (Sus scrofa) was “inactive”, the IC50 [3] was over 10000 nM and the IC50 [4] was over 10000 nM. The inhibition [13] was “inactive” and the IC50 [6] was over 10000 nM.

With CCCNC1=N/C(=C\c2ccc(Br)cc2)C(=O)N1C the IC50 [1] was 8800 nM, the inhibition [8] was “inactive” and the inhibition (Sus scrofa) was “inactive”. The inhibition [11] was “inactive”, the inhibition [12] was “inactive” and the inhibition [15] was “inactive”.

In the case of CCCNC1=N/C(=C\c2ccc3c(c2)OCO3)C(=O)N1CCC, the inhibition [8] is reported as “inactive”, the inhibition (Sus scrofa) is reported as “inactive” and the IC50 [3] is reported as 2100 nM. For the same compound, the inhibition [12] was “inactive”, the inhibition [13] was “inactive” and the IC50 [6] was over 10000 nM. For the same compound, the IC50 [7] was over 10000 nM.

For CCCNC1=N/C(=C\c2ccc3c(c2)OCO3)C(=O)N1c1ccccc1, the IC50 [1] was over 10000 nM, the inhibition [8] was “inactive” and the inhibition (Sus scrofa) was “inactive”. For the same compound, the IC50 [3] was over 10000 nM, the IC50 [4] was over 10000 nM and the IC50 [6] was over 10000 nM. It also gave an IC50 [7] of over 10000 nM.

For CCNC1=N/C(=C\c2ccc3c(c2)OCO3)C(=O)N1, the IC50 [1] was 3700 nM, the inhibition [10] was “inactive” and the inhibition (Sus scrofa) was “inactive”. It also gave an IC50 [16] of 2400 nM, an IC50 [3] of 160 nM and an IC50 [4] of 400 nM. For the same compound, the IC50 [6] was 3100 nM and the IC50 [7] was 410 nM.

In the case of CCCNC1=N/C(=C\c2ccc3c(c2)OC(F)(F)O3)C(=O)N1C, the inhibition [8] is reported as “inactive”, the inhibition [9] is reported as “inactive” and the inhibition [10] is reported as “inactive”. For the same compound, the inhibition (Sus scrofa) was “inactive”, the inhibition [11] was “inactive” and the inhibition [12] was “inactive”. For the same compound, the inhibition [13] was “inactive” and the IC50 [6] was over 10000 nM.

For CCCNC1=N/C(=C\c2ccccc2O)C(=O)N1C, the IC50 [1] was over 10000 nM, the inhibition [8] was “inactive” and the inhibition [10] was “inactive”. For the same compound, the inhibition (Sus scrofa) was “inactive”, the IC50 [3] was over 10000 nM and the IC50 [4] was over 10000 nM. For the same compound, the IC50 [6] was over 10000 nM.

— ChEMBL document CHEMBL1800025 (J Med Chem, 2011)
